# Test results published in ChEMBL document CHEMBL1141070, “Synthesis and biological activity of flurbiprofen analogues as selective inhibitors of beta-amyloid(1)(-)(42) secretion” (J Med Chem, 2005).
# What was measured:
# [1] = Concentration ratio in cerebrospinal fluid and plasma; settings: rat
# [2] = biological target: T1, Amyloid-beta precursor protein (Homo sapiens, UniProt P05067); settings: at 100 µM
# Target sequence in this assay (P05067 whole entry, canonical isoform): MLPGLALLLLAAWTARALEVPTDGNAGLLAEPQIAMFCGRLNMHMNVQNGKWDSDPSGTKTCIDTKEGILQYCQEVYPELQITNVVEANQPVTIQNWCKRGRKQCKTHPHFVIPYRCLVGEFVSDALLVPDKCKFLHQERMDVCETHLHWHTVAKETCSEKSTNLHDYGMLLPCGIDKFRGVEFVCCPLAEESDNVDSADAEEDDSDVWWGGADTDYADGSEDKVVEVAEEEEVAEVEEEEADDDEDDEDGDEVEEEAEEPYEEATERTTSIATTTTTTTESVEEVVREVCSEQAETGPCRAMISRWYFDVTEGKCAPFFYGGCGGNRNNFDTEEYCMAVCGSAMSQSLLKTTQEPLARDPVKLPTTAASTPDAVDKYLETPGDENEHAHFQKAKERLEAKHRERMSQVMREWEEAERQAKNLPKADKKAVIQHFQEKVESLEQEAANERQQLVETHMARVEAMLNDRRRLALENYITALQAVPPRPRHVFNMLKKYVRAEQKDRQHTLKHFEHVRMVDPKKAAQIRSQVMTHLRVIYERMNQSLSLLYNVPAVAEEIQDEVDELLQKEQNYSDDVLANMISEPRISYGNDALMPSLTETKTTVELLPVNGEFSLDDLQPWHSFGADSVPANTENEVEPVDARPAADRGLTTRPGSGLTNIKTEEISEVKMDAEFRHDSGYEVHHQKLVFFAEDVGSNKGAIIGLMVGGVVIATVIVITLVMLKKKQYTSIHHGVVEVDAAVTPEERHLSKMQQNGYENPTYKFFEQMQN
# CYP2D6 = CYP2D6 (Homo sapiens, UniProt P10635); assay: Interaction with human cytochrome P450 isoform 2D6 expressed in baculovirus-insect cells at 100 uM; assay type: ADME
# Sequence of CYP2D6 (P10635 whole entry, canonical isoform): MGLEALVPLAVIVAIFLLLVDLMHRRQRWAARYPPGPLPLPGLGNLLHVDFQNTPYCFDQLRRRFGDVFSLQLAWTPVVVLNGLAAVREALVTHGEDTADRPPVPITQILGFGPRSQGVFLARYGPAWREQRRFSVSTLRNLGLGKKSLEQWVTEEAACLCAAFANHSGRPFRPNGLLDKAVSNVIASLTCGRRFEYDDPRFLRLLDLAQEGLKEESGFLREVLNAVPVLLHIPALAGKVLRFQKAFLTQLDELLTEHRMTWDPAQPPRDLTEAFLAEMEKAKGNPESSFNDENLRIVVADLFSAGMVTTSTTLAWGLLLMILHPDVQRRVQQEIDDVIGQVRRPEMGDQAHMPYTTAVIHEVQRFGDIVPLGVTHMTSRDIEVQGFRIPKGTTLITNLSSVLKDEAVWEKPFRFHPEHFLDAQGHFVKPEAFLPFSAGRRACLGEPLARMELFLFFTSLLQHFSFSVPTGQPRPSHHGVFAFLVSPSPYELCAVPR
# In short: (§1)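 Microsomes from baculovirus-insect cells expressing human CYP1A2, 2C9, 2C19, 2D6 or 3A4. Compound serially diluted with an NADPH-regenerating mix (16.3 μM NADP+, 0.83 mM glucose-6-phosphate, 0.83 mM MgCl2, 0.4 U/mL G6PDH). Pre-warmed 10 min at 37 °C, then isoform-specific substrate added in 0.35 M potassium phosphate pH 7.4. Fluorometric read-out; IC50 by nonlinear regression.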
# CYP3A4 = CYP3A4 (Homo sapiens, UniProt P08684); assay: Interaction with human cytochrome P450 isoform 3A4 expressed in baculovirus-insect cells at 100 uM; assay type: ADME
# Sequence of CYP3A4 (P08684 whole entry, canonical isoform): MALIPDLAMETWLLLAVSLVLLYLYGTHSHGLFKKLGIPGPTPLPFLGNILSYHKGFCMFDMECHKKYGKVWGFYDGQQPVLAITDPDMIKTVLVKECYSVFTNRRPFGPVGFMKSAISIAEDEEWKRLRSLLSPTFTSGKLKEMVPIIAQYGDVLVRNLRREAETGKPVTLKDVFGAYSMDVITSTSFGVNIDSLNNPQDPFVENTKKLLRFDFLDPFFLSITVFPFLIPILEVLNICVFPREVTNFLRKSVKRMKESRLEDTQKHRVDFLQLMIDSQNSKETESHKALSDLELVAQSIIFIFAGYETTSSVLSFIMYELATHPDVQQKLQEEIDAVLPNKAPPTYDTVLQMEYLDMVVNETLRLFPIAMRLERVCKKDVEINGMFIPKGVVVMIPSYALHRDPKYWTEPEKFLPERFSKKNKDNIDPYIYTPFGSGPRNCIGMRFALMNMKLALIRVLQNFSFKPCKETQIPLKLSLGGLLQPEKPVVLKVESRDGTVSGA
# In short: as §1
# CYP2C9 = CYP2C9 (Homo sapiens, UniProt P11712); assay: Interaction with human cytochrome P450 isoform 2C9 expressed in baculovirus-insect cells at 100 uM; assay type: ADME
# Sequence of CYP2C9 (P11712 whole entry, canonical isoform): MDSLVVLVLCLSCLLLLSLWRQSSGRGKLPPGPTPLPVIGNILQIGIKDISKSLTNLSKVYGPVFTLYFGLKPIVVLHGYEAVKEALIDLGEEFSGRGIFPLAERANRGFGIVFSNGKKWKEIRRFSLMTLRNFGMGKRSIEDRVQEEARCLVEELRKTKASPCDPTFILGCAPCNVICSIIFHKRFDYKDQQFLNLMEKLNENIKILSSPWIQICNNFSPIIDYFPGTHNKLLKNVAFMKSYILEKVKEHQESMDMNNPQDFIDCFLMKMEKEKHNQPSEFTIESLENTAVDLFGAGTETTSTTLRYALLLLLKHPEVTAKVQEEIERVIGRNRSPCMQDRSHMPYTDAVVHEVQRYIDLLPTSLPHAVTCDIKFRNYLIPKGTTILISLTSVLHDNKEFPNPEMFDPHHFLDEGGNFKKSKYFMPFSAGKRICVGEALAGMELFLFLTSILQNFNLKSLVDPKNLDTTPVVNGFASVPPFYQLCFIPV
# In short: as §1
# [3] = In vivo steady state metabolic clearance of the compound; settings: rat
# CYP2C19 = CYP2C19 (Homo sapiens, UniProt P33261); assay: Interaction with human cytochrome P450 isoform 2C19 expressed in baculovirus-insect cells at 100 uM; assay type: ADME
# Sequence of CYP2C19 (P33261 whole entry, canonical isoform): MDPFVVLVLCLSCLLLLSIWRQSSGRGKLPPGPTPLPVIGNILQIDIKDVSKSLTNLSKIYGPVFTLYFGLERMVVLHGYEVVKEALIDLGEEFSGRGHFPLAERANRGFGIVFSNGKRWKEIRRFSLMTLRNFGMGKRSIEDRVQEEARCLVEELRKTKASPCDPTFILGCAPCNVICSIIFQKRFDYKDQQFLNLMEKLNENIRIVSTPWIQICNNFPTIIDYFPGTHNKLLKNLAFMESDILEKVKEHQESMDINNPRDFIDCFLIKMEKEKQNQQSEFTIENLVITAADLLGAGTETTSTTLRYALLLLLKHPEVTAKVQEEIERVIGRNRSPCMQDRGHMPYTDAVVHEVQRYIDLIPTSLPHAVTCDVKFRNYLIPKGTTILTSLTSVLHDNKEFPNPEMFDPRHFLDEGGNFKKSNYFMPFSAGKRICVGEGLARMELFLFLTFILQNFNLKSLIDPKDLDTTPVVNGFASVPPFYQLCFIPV
# In short: as §1
# CYP1A2 = biological target: T2, CYP1A2 (Homo sapiens, UniProt P05177); assay: Interaction with human cytochrome P450 isoform 1A2 expressed in baculovirus-insect cells at 100 uM; assay type: ADME
# T2 sequence (P05177 whole entry): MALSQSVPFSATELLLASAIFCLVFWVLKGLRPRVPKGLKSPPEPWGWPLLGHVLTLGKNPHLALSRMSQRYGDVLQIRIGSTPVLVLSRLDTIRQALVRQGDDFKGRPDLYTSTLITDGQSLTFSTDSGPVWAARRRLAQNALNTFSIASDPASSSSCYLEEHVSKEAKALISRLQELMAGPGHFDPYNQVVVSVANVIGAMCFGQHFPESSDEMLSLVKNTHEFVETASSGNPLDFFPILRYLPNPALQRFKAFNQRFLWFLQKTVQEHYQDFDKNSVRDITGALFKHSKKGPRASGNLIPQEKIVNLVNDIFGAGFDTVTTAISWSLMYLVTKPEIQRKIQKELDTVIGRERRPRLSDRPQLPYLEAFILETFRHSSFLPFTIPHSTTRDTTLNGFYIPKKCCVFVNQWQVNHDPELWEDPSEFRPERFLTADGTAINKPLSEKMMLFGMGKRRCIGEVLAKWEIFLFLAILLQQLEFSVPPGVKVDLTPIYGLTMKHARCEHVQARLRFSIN
# In short: as §1
# [4] = biological target: T1, Amyloid-beta precursor protein; assay: Inhibitory concentration against beta-amyloid-42 (Abeta42) secretion was evaluated in human neuroglioma cells (H4-APP695NL); assay type: functional, cell-based
# In short: (§2)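 H4-APP695NL human neuroglioma cells (APP695 Swedish K595N/M596L) seeded at 2 × 10^5/well and grown 24 h to confluence. Increasing compound concentrations added overnight; DMSO 1% as vehicle. Supernatant Aβ42 or Aβ40 measured by electrochemiluminescence immunoassay: biotinylated 4G8 plus C-terminus-specific rabbit antibodies, captured on streptavidin beads.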
# Target sequence in this assay (P05067 18-770 limits assumed): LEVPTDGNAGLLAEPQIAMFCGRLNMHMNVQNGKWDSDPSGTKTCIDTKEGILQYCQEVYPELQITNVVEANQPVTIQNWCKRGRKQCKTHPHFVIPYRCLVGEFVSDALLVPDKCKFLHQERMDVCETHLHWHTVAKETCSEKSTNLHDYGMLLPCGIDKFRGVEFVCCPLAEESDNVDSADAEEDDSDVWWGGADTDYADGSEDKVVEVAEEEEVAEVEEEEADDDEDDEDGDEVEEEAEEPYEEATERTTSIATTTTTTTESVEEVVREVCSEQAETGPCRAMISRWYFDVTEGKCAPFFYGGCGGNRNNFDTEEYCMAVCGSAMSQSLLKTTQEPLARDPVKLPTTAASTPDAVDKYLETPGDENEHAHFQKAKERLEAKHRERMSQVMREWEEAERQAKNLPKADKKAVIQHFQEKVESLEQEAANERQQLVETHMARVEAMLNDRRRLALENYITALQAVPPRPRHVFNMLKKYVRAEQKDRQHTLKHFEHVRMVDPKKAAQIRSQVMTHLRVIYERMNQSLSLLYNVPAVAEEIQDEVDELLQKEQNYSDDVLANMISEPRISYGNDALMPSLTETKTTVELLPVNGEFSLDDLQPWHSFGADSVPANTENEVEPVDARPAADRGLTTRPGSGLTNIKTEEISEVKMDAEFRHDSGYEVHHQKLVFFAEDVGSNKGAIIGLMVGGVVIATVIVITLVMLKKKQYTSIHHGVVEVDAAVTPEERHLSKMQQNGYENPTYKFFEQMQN
# Cytochrome P450 2C19 = Cytochrome P450 2C19 (Homo sapiens, UniProt P33261); assay: Interaction with human cytochrome P450 isoform 2C19 expressed in baculovirus-insect cells; assay type: ADME
# Sequence of Cytochrome P450 2C19 (P33261 whole entry, canonical isoform): as the sequence (P33261 whole entry, canonical isoform) above
# In short: as §1
# [5] = Intestinal drug absorption was estimated in vitro using human colon adenocarcinoma (Caco-2) cell monolayers; assay type: ADME
# In short: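 Caco-2 monolayers on polycarbonate Transwell inserts, 2 h at 37 °C. Apical and basolateral solutions analysed by LC-MS/MS (SRM). Papp = Cb·Vb/(C0·A·t).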
# [6] = biological target: T3, Prostaglandin G/H synthase 1 (Rattus norvegicus) (UniProt Q63921); assay: Percent inhibition against cyclooxygenase-1 at 100 uM in rat blood
# T3 sequence (whole entry): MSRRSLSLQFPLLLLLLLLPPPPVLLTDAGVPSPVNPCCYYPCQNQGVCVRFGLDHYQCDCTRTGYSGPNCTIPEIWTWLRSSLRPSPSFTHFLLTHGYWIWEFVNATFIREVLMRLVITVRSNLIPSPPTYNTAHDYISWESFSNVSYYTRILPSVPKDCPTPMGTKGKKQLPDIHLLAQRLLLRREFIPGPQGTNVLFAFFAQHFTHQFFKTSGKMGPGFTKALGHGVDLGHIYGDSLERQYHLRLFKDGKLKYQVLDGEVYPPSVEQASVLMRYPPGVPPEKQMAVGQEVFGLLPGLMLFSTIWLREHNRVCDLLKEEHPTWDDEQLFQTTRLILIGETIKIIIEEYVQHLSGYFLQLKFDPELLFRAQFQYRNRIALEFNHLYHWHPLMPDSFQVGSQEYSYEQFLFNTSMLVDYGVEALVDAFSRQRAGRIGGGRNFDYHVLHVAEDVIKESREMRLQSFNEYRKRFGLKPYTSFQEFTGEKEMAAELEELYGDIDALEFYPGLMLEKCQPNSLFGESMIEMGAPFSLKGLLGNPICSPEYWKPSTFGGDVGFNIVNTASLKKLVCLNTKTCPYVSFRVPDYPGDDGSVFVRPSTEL
# In short: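 Fresh rat whole blood preincubated 1 h at 37 °C with compound (100 μM) or DMSO (0.3% final). Stimulated 30 min with A23187 calcium ionophore; plasma thromboxane B2 measured by radioimmunoassay.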
# Cytochrome P450 2C9 = Cytochrome P450 2C9 (Homo sapiens, UniProt P11712); assay: Interaction with human cytochrome P450 isoform 2C9 expressed in baculovirus-insect cells; assay type: ADME
# Sequence of Cytochrome P450 2C9 (P11712 whole entry, canonical isoform): as the sequence (P11712 whole entry, canonical isoform) above
# In short: as §1
# Cytochrome P450 3A4 = Cytochrome P450 3A4 (Homo sapiens, UniProt P08684); assay: Interaction with human cytochrome P450 isoform 3A4 expressed in baculovirus-insect cells; assay type: ADME
# Sequence of Cytochrome P450 3A4 (P08684 whole entry, canonical isoform): as the sequence (P08684 whole entry, canonical isoform) above
# In short: (§3)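 Supersome microsomes from baculovirus-insect cells expressing human CYP1A2, 2C9, 2C19, 2D6 or 3A4 were used with isoform-specific fluorogenic substrates. Compounds were serially diluted with an NADP⁺/glucose-6-phosphate regenerating system in 0.35 M potassium phosphate, pH 7.4. Plates were prewarmed 10 min at 37 °C, reactions stopped with acetonitrile/Tris, and fluorescence read. IC50 was obtained by nonlinear regression.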
# [7] = biological target: T1, Amyloid-beta precursor protein; assay: Concentration required to inhibit A beta 40 peptide 100 um
# Target sequence in this assay (P05067 whole entry, canonical isoform): as the sequence (P05067 whole entry, canonical isoform) above
# [8] = biological target: T4, Prostaglandin G/H synthase 1 (Rattus norvegicus, UniProt Q63921); assay: Concentration required to inhibit cyclooxygenase-1 in rat blood
# T4 sequence (Q63921 whole entry): T3 sequence (whole entry)
# In short: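 Fresh rat whole blood was preincubated 1 h at 37 °C with compound (100 μM or a concentration series; DMSO 0.3% final). It was then stimulated 30 min with the Ca²⁺ ionophore A23187. Thromboxane B2 in the plasma was measured by radioimmunoassay.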
# Cytochrome P450 2D6 = Cytochrome P450 2D6 (Homo sapiens, UniProt P10635); assay: Interaction with human cytochrome P450 isoform 2D6 expressed in baculovirus-insect cells; assay type: ADME
# Sequence of Cytochrome P450 2D6 (P10635 whole entry, canonical isoform): as the sequence (P10635 whole entry, canonical isoform) above
# In short: as §3
# [9] = biological target: T1, Amyloid-beta precursor protein; assay: Concentration required to inhibit A beta 40 peptide 100 uM
# In short: as §2
# Target sequence in this assay (P05067 whole entry, canonical isoform): as the sequence (P05067 whole entry, canonical isoform) above
# [10] = Concentration ratio in cerebrospinal fluid and plasma; below lower limit of quantitation; settings: rat
compound,measurement,setting,value
CC(C(=O)NS(C)(=O)=O)c1ccc(-c2ccc(C(F)(F)F)cc2)c(F)c1 (stereo not given),Ratio,[1],1.7%
same,inhibition,[2],34%
same,inhibition at 100 µM,CYP2D6,> 50%
same,inhibition at 100 µM,CYP3A4,> 50%
same,inhibition at 100 µM,CYP2C9,> 50%
same,Clearance,[3],3.1 mL/h
same,inhibition at 100 µM,CYP2C19,> 50%
same,inhibition at 100 µM,CYP1A2,> 50%
CC(C(=O)O)c1ccc(-c2ccc(C(F)(F)F)cc2)cc1C(F)(F)F (stereo not given),inhibition,[2],57%
COc1ccc(-c2ccc(C(C)C(=O)O)cc2F)cc1 (stereo not given),inhibition,[2],67%
same,IC50,[4],67 µM
same,IC50,Cytochrome P450 2C19,87 µM
same,Papp,[5],> 5 ×10⁻⁶ cm/s
O=C(O)C1(c2ccc(-c3csc4ccccc34)c(F)c2)CC1,Ratio,[1],2.6%
same,inhibition,[2],49%
same,inhibition,[6],< 1%
same,IC50,[4],96.3 µM
same,Clearance,[3],113.6 mL/h
same,IC50,Cytochrome P450 2C9,19 µM
same,Papp,[5],> 5 ×10⁻⁶ cm/s
CC(C(=O)O)c1ccc(-c2cccc(Cl)c2)c(F)c1 (stereo not given),inhibition,[2],58%
CC(C(=O)O)c1ccc(-c2ccc(-c3ccc(O)cc3)cc2)c(F)c1 (stereo not given),Ratio,[1],1.1%
same,inhibition,[2],75%
same,inhibition,[6],17%
same,IC50,[4],35 µM
same,Clearance,[3],85 mL/h
same,IC50,Cytochrome P450 2C9,4.7 µM
same,IC50,Cytochrome P450 2C19,58 µM
same,Papp,[5],> 5 ×10⁻⁶ cm/s
same,IC50,Cytochrome P450 3A4,74 µM
CC(C)(C(=O)O)c1ccc(-c2ccc(C3CCCCC3)cc2)c(F)c1,inhibition,[2],77%
same,inhibition,[7],47%
same,inhibition,[6],12%
same,IC50,Cytochrome P450 2C9,28 µM
same,IC50,Cytochrome P450 3A4,59 µM
C[C@H](C(=O)O)c1ccc(-c2ccccc2)c(F)c1 [ESFLURBIPROFEN],IC50,[8],0.03 µM
CC(C(=O)O)c1ccc(-c2ccc3c(c2)OCO3)c(F)c1 (stereo not given),inhibition,[2],42%
same,IC50,[4],210 µM
CC(C(=O)O)c1ccc(-c2ccc(C(F)(F)F)cc2)cc1 (stereo not given),inhibition,[2],2%
CC(C(=O)O)c1ccc(-c2ccncc2)c(F)c1 (stereo not given),inhibition,[2],11%
CC(C(=O)O)c1ccc(-c2ccccc2Cl)c(F)c1 (stereo not given),inhibition,[2],13%
CC(c1ccc(-c2ccc(C(F)(F)F)cc2)c(F)c1)c1nnn[nH]1 (stereo not given),inhibition,[2],43%
same,inhibition,[6],9%
same,IC50,[4],114 µM
same,inhibition at 100 µM,CYP2D6,> 50%
same,inhibition at 100 µM,CYP3A4,> 50%
same,inhibition at 100 µM,CYP2C9,> 50%
same,inhibition at 100 µM,CYP2C19,> 50%
same,inhibition at 100 µM,CYP1A2,> 50%
CC1(C)CCC(c2ccc(-c3ccc(C4(C(=O)O)CC4)cc3F)cc2)CC1,Ratio,[1],Below LLOQ
same,inhibition,[2],75%
same,inhibition,[6],17%
same,IC50,[4],46 µM
same,Clearance,[3],145.8 mL/h
same,IC50,Cytochrome P450 2D6,5.3 µM
same,IC50,Cytochrome P450 2C9,17 µM
same,IC50,Cytochrome P450 2C19,13 µM
same,IC50,[9],101 µM
same,Papp,[5],< 1 ×10⁻⁶ cm/s
same,IC50,Cytochrome P450 3A4,84 µM
O=C(O)C1(c2ccc(-c3ccc(C4CCOCC4)cc3)c(F)c2)CC1,Ratio,[10],Below LLOQ
same,inhibition,[2],52%
same,Clearance,[3],39 mL/h
CC(C(=O)O)c1ccc(-c2ccccc2C(F)(F)F)c(F)c1 (stereo not given),inhibition,[2],25%
CC(C(=O)O)c1ccc(-c2ccsc2)c(F)c1 (stereo not given),inhibition,[2],40%
